Reference: the EternaBench riboswitch data

Tested on: MS2 coat protein
Experiment: apparent Kd, MS2 coat protein; higher = weaker binding; RNA-MaP array; FMN 200 µM where present
Summary of the method: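 The titrant was SNAP-549-labelled MS2 coat protein, run from 0.7 or 1.5 nM in doubling steps to 3 µM. It was applied to designs transcribed by stalled E. coli RNA polymerase on Illumina sequencing-chip clusters, without ligand first and then with constant ligand, in 100 mM Tris-HCl pH 7.5, 80 mM KCl, 4 mM MgCl2, BSA, DTT, yeast tRNA and Tween-20. The apparent Kd is the median of filtered per-cluster binding-curve fits, with green signal normalised to red-channel RNA signal and control-cluster median Fmax.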

[1] = designed as: ON switch for flavin mononucleotide, no ligand
[2] = ligand present: flavin mononucleotide, designed as: ON switch for flavin mononucleotide
[3] = designed as: OFF switch for flavin mononucleotide, no ligand
[4] = ligand present: flavin mononucleotide, designed as: OFF switch for flavin mononucleotide

Sequence	apparent Kd [1] [nM]	apparent Kd [2] [nM]	apparent Kd [3] [nM]	apparent Kd [4] [nM]
GGGUACAUCGGAGGAUAUCAUGUAAAUACAUGAGGAUCACCCAUGUCGAUGGAGACAUCGGAGAUCGAGAAGGCCGAUGUACCG	168	294	–	–
GUGGCACAUGAGGAUCACCCAUGUCAGGAUAUCGUGUGUUUUUUUUCGGCCGCGCGCGCGAGAAGGGACGUCUU	–	–	149	120
UAUGUAUUCGUAGGAUAUCCGUCGCCACCGUGUGGAGAAGGACGAACAUGAGGAUCACCCAUGUAUCAUGGUGUAGACAAUUUU	–	–	77	135
AGGUCAACCACAGGAUAUGGCUAGCAUAGCUAGCCAGAAGGGUGGUCAUUUCCAUGUAAAUACAUGAGGAUCACCCAUGUAUCC	126	41.1	–	–
AGCUACGUUUCGUAGCAGUGUCAUCGAGAAGGCCUCAUAACAUGAGGAUCACCCAUGUUAGCAUGGGAGGAUAUCGAUGAUACA	58.8	24.2	–	–
UAAUAAUUAAGAGGAUAUAUACAACAUGAGGAUCACCCAUGUACCCAUGUAGUAGAAGGCUUAUUUUUAUUUAAUAAUAUAAUU	122	40.1	–	–
AUAGGUUAAGGAGGAUAUAGAGGGAGACGUACACAUGAGGAUCACCCAUGUAUUUAAUUAGUUUACUAGAAGGCUUAUGAUUGU	65.5	101	–	–
UUUUAACAUGAGGAUCACCCAUGUCGUUCAAAUCAAGGAUAUCAAGCGUGUGCACACGCCUGAGAAGGUGAAGCUC	55.8	98.9	–	–
ACAUGAGGAUCACCCAUGUAGAGUGAAGAAGGUAGAUACUUAUGACUCUCCCAUGUACAUAGGACUGAGGAUAUUCUAAUAAUU	23.4	18.9	–	–
UUGUGUGUAGAGGAUAUCUGCGCGCGCGCGCGCGGAGAAGGCUGUACAUGAGGAUCACCCAUGUUGUGUGUGUG	–	–	71.8	29.9
CGCUCAAUUCUUUAGGUUAGAAUCAGAAGGCGUAACAUGAGGAUCACCCAUGUAUAGAAGUGUAACGAGGAUAUGAAUUGAGCG	–	–	8.86	8.25
UCGAGGUCAGGAUAUACAUGAGGAUCACCCAUGUGGAAGUAAGGUAGGAGAAGAGUAGGUAGAAGGGACGAGAG	–	–	42.6	35.7
AGAGUGUGAGGAUAUAUGGUGCAGAUGAAGGGAUAGAAGGAGUAGAAGGUACAUGAGGAUCACCCAUGUUAGGA	–	–	27.4	21.7
AGGAGGUGAGGAUAUGCUGCUCGUCACUUGCGUGAUGAGUAGCAGAAGGCACAUGAGGAUCACCCAUGUAAAGA	–	–	117	105
AAAACAUGAGGAUCACCCAUGUUAAGAUCGGUUAAUAGAAGUGAGGAUAUACGAAGUUAAAGCUGGUAGAAGGCACUGGGUACA	29.2	26.5	–	–
UAUUGAUAAUAUUUUCACAUGAGGAUCACCCAUGUCGCUCGACAGGAUAUAUUUUAUUUGUUUAAGUAGAAGGGUCGCAGAUUU	143	109	–	–
CGCUACGUUUCGUAGCAGCUAGGUGAGGAUAUUCAAUUUUUCACAUGAGGAUCACCCAUGUAUGUGAAGAAGGCGCCUAGAAAU	10.7	4.96	–	–
GCGAUUUUGUAAGGAUAUAUACGAGUUUCAAGUGUAGAAGGUACUUACAUGAGGAUCACCCAUGUAUACAUGGAUAAUAGUCGC	269	136	–	–
CGCAGGAUACAGAAGGAGUUAUUGAGAGGUUUACUAGGAUAUGUUCACAUGAGGAUCACCCAUGUCAUAUGGUUUUUUAUUGCG	–	–	12.5	11.7
AUUUCGUUAUCAGGAUAUGGACAGGCCUGUCCGUAUUGAGACAGUAACAUGAGGAUCACCCAUGUCCAGAAGGGAUCGAAGUAU	–	–	57	46.7
GUUUCGUGAGGAUAUGUGGCUUCGAUCGUGCGAACGAGGCUACAGAAGGCACAUGAGGAUCACCCAUGUUCCUC	–	–	37.4	481

Sequence	apparent Kd [1] [nM]	apparent Kd [2] [nM]	apparent Kd [3] [nM]	apparent Kd [4] [nM]
AGCUGUGGCCGAGGAUAUCUACUAAUCCAAACCGAAAUAUAAUCGGACAUGAGGAUCACCCAUGUAGAGAAGGCGGUCUCAGCA	–	–	254	410
UAUCGGGUGCGACUCGCAAGAGGGACAGAAGGCCAUCGACAUGAGGAUCACCCAUGUAACGAAAUGGAGGAUAUGUCUGGUCGA	27.5	5.65	–	–
GUGUACGCAGGAUAUACAUGAGGAUCACCCAUGUGAAUAAGAUAGAAUAAGAUAAAGUGUAGAAGGGCGAGUGU	–	–	35.2	34.9
AAAUAAAUGACUCAGGAUAUAUCAUAGAAUACAUGAGGAUCACCCAUGUUUUAAUAACAUGUUUGGUAGAAGGGAGUCAAUAAAU	80.4	29.3	–	–
ACAUGAGGAUCACCCAUGUGAUGAUCUCCCAUGUCAUAUUUCAGAAGGCUCGCGUGUUUGAUGAGAGAGGAUAUGGAAUAUGCG	–	–	208	152
GCAAUAGCAUGAGGAUAUGCUGGAGUUUAGACAGCAGAAGGCAUGUCAUAAGACAUGAGGAUCACCCAUGUAGUUACAAUGGCA	26.9	11.3	–	–
ACGAGGGUUACAGGAUAUGAAGCUAAAACGGCGUUAGAAGGGUAUACAGAGUUACAUGAGGAUCACCCAUGUUGUGACUUCGAA	–	–	33.6	41
CCUUUGAAGAUCCAAAAUUUCGACAUGAGGAUCACCCAUGUGCAGGAUAUCGUGCCAGUGAUGUACGAGAAGGGCAGACUCUGC	–	–	132	158
AGAAACUACGAGAAGGACAUGUGGUCCUUCAGUUACAUGAGGAUCACCCAUGUAGGAUAUCGUAGUUUCAGGAUCGUGAGAUCC	–	–	42	12.5
ACGGCUUAGUCAGGAUAUACAAGAUUGUGAGACUACAUGAGGAUCACCCAUGUAGAAGGGACUAAUCGUCUGAACAUUGCUUUC	–	–	7.58	22.1
UUAUUUAUGUAAGGAUAUCGAUUAUAUACACAUCCGACAUGAGGAUCACCCAUGUUUUAUUUUUUCGAGAAGGUACAUUGUCGG	76.5	74.7	–	–
GGGUGCCCUGCAGAAGCGACAUGAGGAUCACCCAUGUAACGUAGAAGGGCCCGGAACUAAGGUGGGCAGGAUAUACUGUUAGGU	–	–	6.76	–
CCAUUCAGAGGAUAUGCGCAUAGAUAAGACUUUUUUUCUUAACAUGAGGAUCACCCAUGUAGAAGGCUGUACCC	–	–	21.6	19.4
AAGGAGUCAGGAUAUGCUGCUCGUCACUUGCGUGAUGAGUAGCAGAAGGGACAUGAGGAUCACCCAUGUAAAAA	–	–	56.9	55.8
AUGUUUCAUGUAGGAUAUGCAUAGCGUUGCUAUGCAGAAGGACAUGAGGAUCACCCAUGUAUAUUAUCAUUACAUAUCAUACAU	–	–	45.7	546
GCGUUGUUGUAGAAGGUACAUGAAUACUUUUAUUACCUCAAGUAACAUGAGGAUCACCCAUGUAGUAAGGAUAUACAUGAACGC	35.1	24.3	–	–
ACUGGUCGAGGAUAUACAUGAGGAUCACCCAUGUCGAUCAACCAGCGAUAGCUGGAAUGUAGAAGGCGACCAGU	–	–	200	446
ACAUACAUUCGAGGAUAUCGGUGAUUUAUUUUACGAGAAGGCGAUUUAAGAUUUAUUAUUUUAGACAUGAGGAUCACCCAUGUA	27.7	24.5	–	–
CUCAUGUGAGGAUAUGUGAUCUGCUUUCUGUGUAGAUGAUCACAGAAGGCACAUGAGGAUCACCCAUGUAGAUC	–	–	70.5	29.6
UGUACGUGAGGAUAUGGACGUAUCGAAGACAAGCUACGAUACCAGAAGGUACAUGAGGAUCACCCAUGUGGUUC	–	–	376	370
CUUCGUAUAGAGGAUAUAGGUUACCUCGGUAUCCUAGAAGGCUGUACAUGAGGAUCACCCAUGUACUUCAGAUC	–	–	12.4	14.5
